Source: PubChem BioAssay AID602172 (The Scripps Research Institute Molecular Screening Center, 2012)
Calls of active or inactive are those of the source.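 Rule for the calls: active = DNA binding activation reaching at least 20% of the dioxin reference response; inactive = the rest.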

Each compound was assayed against Aryl hydrocarbon receptor (Cavia porcellus) (assay: AHR transformation and DRE binding stimulation – cell lysate, guinea pig liver cytosol, radiometric EMSA, mechanism study for AHR activator project, late-stage follow-up (AID 602172)). Conditions: radiometric gel.
Outline: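 Timing: Compound exposure of cytosol 2.5 h, room temperature | Material: Male Hartley guinea pig liver cytosol containing AHR | Input: Cytosol at 8 mg protein per mL | Reagent: Radiolabeled DRE DNA probe with poly[dI·dC] | Measured by: Radiometric EMSA with phosphorimaging | Read-out: AHR:DRE complex amount as percent of 20 nM TCDD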

| Compound | EC50 |
| --- | --- |
| Cc1ccc(-c2cc(-c3cccs3)[nH]n2)c(O)c1 | 500 nM |
| Cc1nc(N)nc(Nc2ccc(Cl)cc2)c1Br | 1000 nM |

Same assay, conditions: radiometric gel, at 10 µM, stronger effect = higher value

| Compound | DNA binding activation (% of TCDD) |
| --- | --- |
| Cc1ccccc1-c1nc(-c2cccnc2)no1 | 40.4% |
| O=C(CN1CCOCC1)Nc1nc2ccc([N+](=O)[O-])cc2s1 | 3.2% (inactive) |
| COc1ccccc1C(=O)Nc1ccc(N2CCCCC2)cc1 | 42% |
| Cn1c(N)c(C(=O)Nc2ccccc2F)sc1=S | 37% |
| COc1ccccc1NC(=O)Nc1cccnc1 | 10% (inactive) |
| CC(=O)c1ccc(NC(=O)c2cc(Cl)nc3ccccc23)cc1 | 5.3% (inactive) |
| Cc1ccc(Nc2ncccc2C(N)=O)cc1 | 17.6% (inactive) |
| O=C(Nc1cccc(Cl)c1)c1cccnn1 | 21.6% |
| O=C1c2ccccc2-c2nc3ccccc3nc21 | 59.4% |
| COc1cc2c(cc1NC(=O)Nc1ccc(C)cc1)oc1ccccc12 | 17% (inactive) |
| Cc1cc(Nc2ccc(Br)cc2)n2nc(C)nc2n1 | 8.6% (inactive) |
| COc1ccccc1NC(=O)c1ccc2c(c1)nnn2C | 15% (inactive) |
| CCCC(=O)Nc1nn(C)c2nc3cc(C)ccc3cc12 | 12.1% (inactive) |
| O=C(Nc1ccon1)c1cnc2sccn2c1=O | 21% |
| CN(C)c1nc(N)nc(-c2nc3ccccc3s2)n1 | 58.6% |
| CCOc1ccc(NC(=O)c2cc3ccccc3cc2OC)cc1 | 46.8% |

| Compound | DNA binding activation (% of TCDD) |
| --- | --- |
| COc1ccc(Cl)cc1C(=O)Nc1ccc(N(C)C(C)=O)cc1 | 20.2% |
| Cc1c(-c2ccn[nH]2)cc(NC(=O)c2ccc(Cl)cc2)c(=O)n1N | 4.4% (inactive) |
| CCOc1ccc(-c2cc(C)n3nc(C(N)=O)cc3n2)cc1 | 8.2% (inactive) |
| COc1ccc(NC(=O)c2cccc3c(Br)cccc23)cc1 | 18% (inactive) |
| COc1ccccc1NC(=O)c1ccc(C(=O)Nc2ccccc2OC)nc1 | 6.4% (inactive) |
| CCC(=O)Nc1cc(OC)c(NC(=O)c2ccccc2)cc1OC | 7% (inactive) |
| CN1CCN(CCCNC(=O)c2cc3c(-c4ccc(Cl)cc4)nn(C)c3s2)CC1 | 5.4% (inactive) |
| Cn1c(C(=O)N2CCC(C(N)=O)CC2)cc2cc(Cl)ccc21 | 27.8% |
| Cc1csc(SCC(=O)Nc2ccc(Cl)cn2)n1 | 7.8% (inactive) |
| COC(=O)c1ccccc1NC(=O)Cn1ccnc1 | 5.2% (inactive) |
| COc1cc2ccccc2cc1C(=O)Nc1ccc(C)cc1 | 67.8% |
| Cc1nnc(N2C(=O)c3cccc4c([N+](=O)[O-])ccc(c34)C2=O)s1 | 3.7% (inactive) |
| CCOC(=O)Cc1cc(-c2ccc(O)cc2)nc2ccc3ccccc3c12 | 15.3% (inactive) |
| COc1ccc(C(=O)Nc2cc(OC)c(NC(=O)c3ccco3)cc2OC)cc1 | 10% (inactive) |
| CCOc1ccccc1NC(=O)c1ccc2nccnc2c1 | 20% (inactive) |
